Assay results reported in ChEMBL document CHEMBL3797154, “Design and Synthesis of 1-((1,5-Bis(4-chlorophenyl)-2-methyl-1H-pyrrol-3-yl)methyl)-4-methylpiperazine (BM212) and N-Adamantan-2-yl-N'-((E)-3,7-dimethylocta-2,6-dienyl)ethane-1,2-diamine (SQ109) Pyrrole Hybrid Derivatives: Discovery of Potent Antitubercular Agents Effective against …” (J Med Chem, 2016).
≈ marks a conversion by molar mass, not a printed value. Calls of active or inactive are those of the source. The rule behind the calls is not given here.

Assays:
[1] = test system: Mycobacterium tuberculosis variant bovis BCG; test: Antimycobacterial activity against Mycobacterium bovis BCG Pasteur ATCC 35734 assessed as inhibition of mycobacterial growth incubated for 24 hrs by MABA method; assay type: functional; settings: Pasteur ATCC 35734, 24 h
[2] = test system: Mycobacterium tuberculosis; test: Antimycobacterial activity against drug-resistant Mycobacterium tuberculosis isolate MDR1 assessed as inhibition of mycobacterial growth incubated for 9 days; assay type: functional
Outline: (§1)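 MIC by HT-SPOTi on Middlebrook 7H10 agar with 0.05% (v/v) glycerol and 10% (v/v) OADC in 96-well format. Compounds dissolved at 50 mg/mL (stock), two-fold serial dilutions, final 500-0.5 µg/mL. Each well spotted with 2 µL early-to-midlog culture (2x10^3 CFU), incubated at 37 °C until distinct spots in control wells. DMSO-only and isoniazid controls; triplicate.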

[3] = test system: Mycobacterium tuberculosis; test: Antimycobacterial activity against drug-resistant Mycobacterium tuberculosis isolate MDR2 assessed as inhibition of mycobacterial growth incubated for 9 days; assay type: functional; outline: as §1
[4] = test system: Mycobacterium tuberculosis; test: Antimycobacterial activity against drug-resistant Mycobacterium tuberculosis isolate MDR1 assessed as inhibition of mycobacterial growth at 500 ug/ml incubated for 9 days; assay type: functional, organism-based; outline: as §1
[5] = test system: Mycobacterium tuberculosis; test: Antimycobacterial activity against drug-resistant Mycobacterium tuberculosis isolate MDR2 assessed as inhibition of mycobacterial growth at 500 ug/ml incubated for 9 days; assay type: functional, organism-based; outline: as §1

Row | SMILES | MIC [1] | MIC ([2]; isolate MDR1, 216 h) | MIC ([3]; isolate MDR2, 216 h) | MIC [2] | growth inhibition (GI) [4] | MIC [3] | growth inhibition (GI) [5]
1 | Cc1cc(CNCc2ccccc2)c(C)n1-c1ccc(Cl)cc1 | 0.5 µg/mL (≈ 1.54 µM) | 1 µg/mL (≈ 3.08 µM) | 3.9 µg/mL (≈ 12 µM) |  |  |  | 
2 | Cc1cc(CNCc2ccc(F)cc2)c(C)n1-c1ccc(Cl)cc1 | 0.5 µg/mL (≈ 1.46 µM) |  | 16 µg/mL (≈ 46.7 µM) | inactive | inactive |  | 
3 | Cc1cc(CN2CCN(C3CCCCC3)CC2)c(C)n1-c1ccc(Cl)cc1 | 21 µg/mL (≈ 54.4 µM) | 7.8 µg/mL (≈ 20.2 µM) | 62 µg/mL (≈ 161 µM) |  |  |  | 
4 | CC(C)=CCC/C(C)=C/CNCCNC1C2CC3CC(C2)CC1C3 (stereo not given) [SQ109] | 2 µg/mL (≈ 6.05 µM) |  |  |  |  |  | 
5 | Cc1cc(CNCCc2ccccc2)c(C)n1-c1ccc(Cl)cc1 | 16 µg/mL (≈ 47.2 µM) | 1.9 µg/mL (≈ 5.61 µM) | 7.8 µg/mL (≈ 23 µM) |  |  |  | 
6 | Cc1cc(CN2CCN(c3ccccc3)CC2)c(C)n1-c1ccc(Cl)cc1 | 32 µg/mL (≈ 84.2 µM) | 31 µg/mL (≈ 81.6 µM) | > 125 µg/mL |  |  |  | 
7 | Cc1cc(CNC2CCCCC2)c(C)n1-c1ccc(Cl)cc1 | 0.4 µg/mL (≈ 1.26 µM) | 0.5 µg/mL (≈ 1.58 µM) | 16 µg/mL (≈ 50.5 µM) |  |  |  | 
8 | NNC(=O)c1ccncc1 [ISONIAZID] |  | 10 µg/mL (≈ 72.9 µM) | 25 µg/mL (≈ 182 µM) |  |  |  | 
9 | Cc1c(CNC2CCCCC2)cc(-c2ccc(Cl)cc2)n1-c1ccc(Cl)cc1 | 4 µg/mL (≈ 9.68 µM) |  |  |  |  |  | 
10 | Cc1cc(/C=N\OCc2ccccc2)c(C)n1-c1ccc(Cl)cc1 | > 64 µg/mL | > 125 µg/mL | > 125 µg/mL |  |  |  | 
11 | Cc1cc(CN2CCN(C34CC5CC(CC(C5)C3)C4)CC2)c(C)n1-c1ccc(Cl)cc1 | 16 µg/mL (≈ 36.5 µM) | 125 µg/mL (≈ 285 µM) | 125 µg/mL (≈ 285 µM) |  |  |  | 
12 | Cc1cc(CN2CCN(C3C[C@@H]4CC[C@H]3C4)CC2)c(C)n1-c1ccc(Cl)cc1 (mixture of isomers) | 32 µg/mL | 3.9 µg/mL | 31 µg/mL |  |  |  | 
13 | Cc1cc(CNC2C3CC4CC(C3)CC2C4)c(C)n1-c1ccc(Cl)cc1 (stereo not given) | 2 µg/mL (≈ 5.42 µM) | 3.9 µg/mL (≈ 10.6 µM) | 125 µg/mL (≈ 339 µM) |  |  |  | 
14 | Cc1cc(CN2CCN(C3C4CC5CC(C4)CC3C5)CC2)c(C)n1-c1ccc(Cl)cc1 (stereo not given) | 3.3 µg/mL (≈ 7.53 µM) | 7.8 µg/mL (≈ 17.8 µM) | 16 µg/mL (≈ 36.5 µM) |  |  |  | 
15 | Cc1c(CN2CCN(C3CC4CCC3C4)CC2)cc(-c2ccc(Cl)cc2)n1-c1ccc(Cl)cc1 (mixture of isomers) | 64 µg/mL |  |  |  |  |  | 
16 | Cc1c(CN2CCN(C)CC2)cc(-c2ccc(Cl)cc2)n1-c1ccc(Cl)cc1 | 0.78 µg/mL (≈ 1.88 µM) | 3.9 µg/mL (≈ 9.41 µM) | 16 µg/mL (≈ 38.6 µM) |  |  |  | 
17 | Cc1cc(CN2CCN(C3C4CC5CC(C4)CC3C5)CC2)c(C)n1-c1ccc(C(C)C)cc1 (stereo not given) | 4 µg/mL (≈ 8.97 µM) | 62 µg/mL (≈ 139 µM) | 125 µg/mL (≈ 280 µM) |  |  |  | 
18 | Cc1cc(CNCc2ccccc2)c(C)n1-c1ccc(F)cc1 | 13 µg/mL (≈ 42.2 µM) | 7.8 µg/mL (≈ 25.3 µM) | 62 µg/mL (≈ 201 µM) |  |  |  | 
19 | Cc1c(CN2CCN(c3ccccc3)CC2)c(CN2CCN(c3ccccc3)CC2)c(C)n1-c1ccc(Cl)cc1 | > 64 µg/mL | 62 µg/mL (≈ 112 µM) | > 125 µg/mL |  |  |  | 
20 | Cc1c(CNCc2ccccc2)cc(-c2ccc(Cl)cc2)n1-c1ccc(Cl)cc1 | 8 µg/mL (≈ 19 µM) |  |  |  |  |  | 
21 | Cc1cc(CNOCc2ccccc2)c(C)n1-c1ccc(F)cc1 | > 64 µg/mL | 62 µg/mL (≈ 191 µM) | > 125 µg/mL |  |  |  | 
22 | Cc1cc(CN2CCN(C3C4CC5CC(C4)CC3C5)CC2)c(C)n1-c1ccccc1F (stereo not given) | 1.3 µg/mL (≈ 3.08 µM) | 7.8 µg/mL (≈ 18.5 µM) | 16 µg/mL (≈ 38 µM) |  |  |  | 
23 | Cc1cc(CNCc2ccc(Cl)cc2)c(C)n1-c1ccc(Cl)cc1 | 8 µg/mL (≈ 22.3 µM) | 31 µg/mL (≈ 86.3 µM) | > 125 µg/mL |  |  |  | 
24 | Cc1ccc(CNCc2cc(C)n(-c3ccc(Cl)cc3)c2C)cc1 | 4 µg/mL (≈ 11.8 µM) | 3.9 µg/mL (≈ 11.5 µM) | 7.8 µg/mL (≈ 23 µM) |  |  |  | 
25 | Cc1c(CN2CCN(c3ccccc3)CC2)cc(-c2ccc(Cl)cc2)n1-c1ccc(Cl)cc1 | 2 µg/mL (≈ 4.2 µM) | 3.9 µg/mL (≈ 8.19 µM) | > 125 µg/mL |  |  |  | 
26 | Cc1cc(CNOCc2ccccc2)c(C)n1-c1ccc(Cl)cc1 | > 64 µg/mL | 125 µg/mL (≈ 367 µM) |  |  |  | inactive | inactive
27 | Cc1c(CN2CCN(C34CC5CC(CC(C5)C3)C4)CC2)cc(-c2ccc(Cl)cc2)n1-c1ccc(Cl)cc1 | 2 µg/mL (≈ 3.74 µM) | 16 µg/mL (≈ 29.9 µM) | 62 µg/mL (≈ 116 µM) |  |  |  | 
28 | Cc1cccc(-n2c(C)cc(CN3CCN(C4C5CC6CC(C5)CC4C6)CC3)c2C)c1 (stereo not given) | 62 µg/mL (≈ 148 µM) | 31 µg/mL (≈ 74.2 µM) | 125 µg/mL (≈ 299 µM) |  |  |  | 
29 | Cc1c(CN2CCN(C3C4CC5CC(C4)CC3C5)CC2)cc(-c2ccc(Cl)cc2)n1-c1ccc(Cl)cc1 (stereo not given) | 64 µg/mL (≈ 120 µM) | 125 µg/mL (≈ 234 µM) | 125 µg/mL (≈ 234 µM) |  |  |  | 
